The structures appear in SMILES notation.

The nature of the data set: Toxicity liver stage against HepG2, at 10uM. The format is cell-based. Details: test concentration 10 uM, cell line HepG2-A16-CD81EGFP. Particulars: human, HepG2-A16-CD81EGFP cells; read-out: INHIBITION
Put shortly:
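Uninfected HepG2-A16-CD81EGFP cells, 3 × 10^3 per well, 1536-well, plated on prespotted compound at 10 μM final, parasite-free screening media added to match infected plates; puromycin 10 μM positive, DMSO 0.5% negative; run in parallel with 48 h PbLuc assay at 37 °C, 5% CO2; viability by CellTiter-Glo luminescence, normalized to controls.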
`c1ccc(-c2cnc(CN3CCn4c(nnc4C4CC4)C3)o2)cc1`: the cytotoxicity at 10 µM is -7.67%.

With `COCC1CN(Cc2cccnc2)Cc2nnn(CC3CC3)c21` (stereo unspecified), the cytotoxicity at 10 µM was -0.0925%. To `COCc1ccccc1C(=O)N1CCCC(n2nc(C)cc2C)C1` (stereo unspecified) belongs -10.5%. As for `CC(CNC(=O)c1cc(Cn2cnc3ccccc32)[nH]n1)N1CCCC1` (stereo unspecified), the figure is -4.62%. To `Cc1cc(C(=O)N2CCOCC2c2nc(C)c[nH]2)nc(O)n1` (stereo unspecified) belongs 2.85%; to `CC(C)(C)NC(=O)CNC(=O)c1cccnc1Oc1cccnc1`, 4.11%; to `CCS(=O)(=O)NC(CCSC)C(=O)Nc1cccc(C)c1C` (stereo unspecified), -2.51%. Consider `CCS(=O)(=O)N1CCC2(CC(=O)N(c3ccccc3C)C2)C1` (stereo unspecified), for which the cytotoxicity at 10 µM worked out at 2.82%. As for `COCCN1CCC(CNC(=O)C2(c3cccc(C)c3)CC2)C1` (stereo unspecified), the figure is -4.28%; as for `c1ccc(-c2cc(CNCCN3CCOCC3)c3nnnn3c2)cc1`, -17.6%; as for `CC(=O)c1c(C)nn(CC(=O)Nc2ccc(Br)cc2)c1C`, -9.87%. To `COc1ccc(-c2cc(C3(O)CCCC3)on2)cc1` belongs 2.5%; to `O=C(NS(=O)(=O)c1cc(Cl)ccc1Cl)c1cccc2c1OCCO2`, 10.3%. To `CCn1cc(NC(=O)c2c(C)nn(C)c2C)c(C(N)=O)n1` belongs 0.946%. In the case of `CSc1ccccc1C(=O)N1CCN(C)C2(CCC(=O)N(C)CC2)C1` (stereo unspecified), the cytotoxicity at 10 µM was found to be 3.84%.

In the case of `COCCN(Cc1cccc(OCCO)c1)Cc1ccccc1F`, the cytotoxicity at 10 µM was -9.53%. As to `Cc1cc(N2CCCN(C(=O)Cc3csc(C)n3)CC2)ccn1`, the cytotoxicity at 10 µM was -12%. To `CN1C(=O)[C@@H]2CC[C@H]1CN(C(=O)Nc1ccccc1C(F)(F)F)C2` belongs -2.53%; to `CC(C)c1cc(C(=O)N2C[C@@H](C)[C@](O)(C3CC3)C2)[nH]n1`, 16.3%. As for `Cn1nc(C2CCCN(Cc3cc(F)ccc3F)C2)c2nccnc21` (stereo unspecified), the figure is -12.9%. As for `CCOCc1cnc2n1CCN(C(=O)C1=CCCC1)C2C` (stereo unspecified), the figure is -2.42%. For `CN1CCN(Cc2cnc3n2CCN(C(=O)c2ccccn2)C3)CC1`, the cytotoxicity at 10 µM was -88.7%.

Regarding `COc1cc(CNC(=O)c2c(C)noc2C)ccn1`, the cytotoxicity at 10 µM is -8.83%. As for `O=C(c1ccc(=O)[nH]n1)N1CCc2ccccc21`, the figure is 37.9%.

As for `CN(C)C(=O)CCS(=O)(=O)Cc1coc(-c2ccc(F)cc2)n1`, the cytotoxicity at 10 µM is -2.26%. To `Cn1cc(C[C@H]2[C@H](O)CCN2CC2CCOCC2)cn1` belongs -65.7%. As for `Cc1cnc(N2CCc3c(CNc4ccnc(C)n4)cncc3C2)nc1`, the figure is -39.1%; as for `COc1cc(C)nc(N2CCN(C(=O)CCc3cscn3)CC2)n1`, -10.2%. As for `CC1(CNS(=O)(=O)c2cccc(C(=O)N3CCSCC3)c2)COC1`, the figure is -6.69%. In the case of `CN(C)c1ncc(CNC(=O)Nc2ccc(C(F)(F)F)cc2)n1C`, the cytotoxicity at 10 µM was -49.9%. As for `CC(C(=O)Nc1cccc(Cl)c1)N1CCN(Cc2ncc[nH]2)CC1` (stereo unspecified), the figure is -8.64%; as for `OC1CCN(c2ccnc3c(F)cc(Br)cc23)CC1`, 11.6%; as for `CN1CCC(N2CCOC[C@H](OCC(=O)N(C)C)C2)CC1`, 1.44%.

As for `CCN(Cc1ccncc1)C1CCN(c2ccccc2)C1=O` (stereo unspecified), the cytotoxicity at 10 µM is -1.83%.

As to `CSCCC(NC(=O)c1ccccc1)C(=O)N(C)Cc1ccsc1` (stereo unspecified), the cytotoxicity at 10 µM was 7.17%. As for `O=C(CCn1cnc2cc(F)c(F)cc21)N1CCN(C2CC2)CC1`, the figure is -1.54%; as for `Cc1cccc(CC(=O)N2CCOCC2c2c(C)n[nH]c2C)c1` (stereo unspecified), 9.18%. As for `O=C(NCC1CCCCO1)c1ccc(-c2ccco2)[nH]c1=O` (stereo unspecified), the figure is -3.06%; as for `c1cc(COc2ccc(CNC3CCc4ncnn4C3)cc2)ccn1` (stereo unspecified), -0.279%. As for `Cc1ccsc1CN(C)c1cc(N2CCOCC2)ncn1`, the figure is -0.33%; as for `CCc1ccc(S(=O)(=O)Nc2cc(C(=O)O)ccc2F)s1`, -8.27%; as for `COc1c(CNCc2ccccc2Cn2cccn2)c(C)nn1C`, 9.79%. As for `Cn1nnc(C2(NC(=O)c3ccccc3)CCCC2)n1`, the cytotoxicity at 10 µM was -10.5%. For the compound `COCc1nc(C(=O)N2CCN(c3nccc(OC)n3)CC2)cs1`, the cytotoxicity at 10 µM was -7.68%. To `CCn1c(CN(C)C)nnc1C1CCN(Cc2ccc(Cl)c(F)c2)CC1` belongs 3.73%; to `CCN(CC)CCNC(=O)c1cnc(-c2ccccc2)nc1`, 12.4%. To `CCOC(=O)c1ccc(S(=O)(=O)NCc2cccnc2N(C)C)cc1` belongs 32.1%; to `O=c1cc(CNCc2ccc3c(c2)OCO3)nc2ccc(Br)cn12`, -2.62%; to `c1ccc(CN2C[C@@H]3OCCN(CC4CCCO4)[C@@H]3C2)nc1` (stereo partly specified), 0.616%.

Consider `Cc1ncc(CN2CCN(c3ccc4nncn4n3)C(C)C2)s1` (stereo unspecified), for which the cytotoxicity at 10 µM was -9.04%. As for `Cc1cccc(C)c1OCCCN1CCN(CC2CCCO2)CC1` (stereo unspecified), the figure is 9.09%; as for `CC(Cn1cncn1)NC(=O)NCC(C)(C)Cc1ccccc1` (stereo unspecified), 17%; as for `CN(C)C(=O)N1CC2(CCN(S(C)(=O)=O)CC2)c2ccccc21`, -121%. As for `CCOC(=O)C1CCN(C(=O)CN2CCCC2c2cc(C)no2)CC1` (stereo unspecified), the figure is 8.32%. As for `CCSc1cc(C(=O)NC(C)c2cccc(N3CCOC3=O)c2)ccn1` (stereo unspecified), the figure is 24.1%; as for `CCN1CC(COc2ccc(OC)cc2)Oc2ccncc2S1(=O)=O` (stereo unspecified), -7.6%; as for `Cc1cc(C)n(CC(C)NC2CCN(Cc3cccc(O)c3)CC2)n1` (stereo unspecified), -2.01%. Consider `O=C(C1CCOCC1)N1CC[C@H](O)[C@@H]1Cc1cccnc1`, for which the cytotoxicity at 10 µM is -104%. With `Cn1ccnc1CN1C[C@@H](F)[C@@H](OCc2nc3cnccc3[nH]2)C1`, the cytotoxicity at 10 µM is 3.39%. On to `Cc1noc([C@@H]2C[C@H](NC(=O)C3CCCCC3)CN2C)n1`, for which the cytotoxicity at 10 µM is -4.89%.

For `Cc1cccc(OC(C)C(=O)NCC2(N(C)C)CCCC2)c1` (stereo unspecified), the cytotoxicity at 10 µM was -13.4%. On to `O=C(Cc1ccc(CO)cc1)N1CCN(CC2CC2)[C@@H]2CS(=O)(=O)C[C@@H]21`, for which the cytotoxicity at 10 µM is -14.2%. To `Cc1noc2ncc(C(=O)N3CCCC3c3ccncc3)cc12` (stereo unspecified) belongs -5.66%; to `CN(Cc1cnn(C)c1)S(=O)(=O)N1CCCCC1`, -3.38%. As for `CN(Cc1cccs1)C(=O)Cn1cc(NC(=O)C(C)(C)C)cn1`, the figure is -3.52%; as for `O=C(NC1CC1)[C@H]1C[C@H]2OCC[C@H]2N(Cc2ccco2)C1`, 8.88%.

For `COCCn1cc(C(=O)N2CCCC(n3cncn3)C2)ccc1=O` (stereo unspecified), the cytotoxicity at 10 µM was -2.38%.

As to `Cc1cccc(CS(=O)(=O)CC(=O)N(C)Cc2ccccc2F)c1`, the cytotoxicity at 10 µM was -2.71%. As for `CCc1nccn1C1CCCN(C(=O)c2cn3c(C)cccc3n2)C1` (stereo unspecified), the figure is -14.5%; as for `CC(C)Oc1ccc(C(O)CNCc2ccccc2C(F)(F)F)cc1` (stereo unspecified), -1.71%; as for `CNC(=O)Cc1ccccc1NC(=O)C1CCCC1`, 31.1%.

Values taken from ChEMBL document CHEMBL4513216, “Probing the Open Global Health Chemical Diversity Library for Multistage-Active Starting Points for Next-Generation Antimalarials” (ACS Infect Dis, 2020).
